Experiments:
Rat [1] = experiment: concentration in plasma after dosing; settings: dosed: 2-Hydroxy-4-methoxybenzophenone, 100 mg/kg, oral, Female, F344
Mouse [2] = experiment: concentration in plasma after dosing; settings: dosed: 2-Hydroxy-4-methoxybenzophenone, 100 mg/kg, oral, Female, B6C3F1
Mouse [3] = experiment: concentration in plasma after dosing; settings: 3 h; dosed: 2-Hydroxy-4-methoxybenzophenone; 50 mg/kg; iv; Female; B6C3F1
Rat [4] = experiment: concentration in plasma after dosing; settings: dosed: 2-Hydroxy-4-methoxybenzophenone, 100 mg/kg, oral, Male, F344
Mouse [5] = experiment: concentration in plasma after dosing; settings: 10 min; dosed: 2-Hydroxy-4-methoxybenzophenone; 50 mg/kg; iv; Female; B6C3F1
Rat [6] = experiment: concentration in plasma after dosing; settings: 2.5 h; dosed: 76231-76-0; 3.0 mg/kg; iv; Female; F344
Rat [7] = experiment: concentration in plasma after dosing; settings: 3 h; dosed: alpha-Thujone; 25 mg/kg; oral; Male; Harlan Sprague Dawley
Rat [8] = experiment: concentration in brain after dosing; settings: 1.5 h; dosed: alpha-Thujone; 50 mg/kg; oral; Male; Harlan Sprague Dawley
Rat [9] = experiment: concentration in brain after dosing; settings: 10 min; dosed: alpha-Thujone; 50 mg/kg; oral; Female; Harlan Sprague Dawley
Rat [10] = experiment: concentration in brain after dosing; settings: 0.5 h; dosed: alpha-Thujone; 25 mg/kg; oral; Male; Harlan Sprague Dawley
Rat [11] = experiment: concentration in plasma after dosing; settings: 12 h; dosed: alpha-Thujone; 50 mg/kg; oral; Female; Harlan Sprague Dawley
Rat [12] = experiment: concentration in plasma after dosing; settings: 1.5 h; dosed: alpha-Thujone; 50 mg/kg; oral; Female; Harlan Sprague Dawley
Rat [13] = experiment: concentration in plasma after dosing; settings: 10 min; dosed: alpha-Thujone; 25 mg/kg; oral; Male; Harlan Sprague Dawley
Rat [14] = experiment: concentration in plasma after dosing; settings: 2 min; dosed: alpha-Thujone; 50 mg/kg; oral; Male; Harlan Sprague Dawley
Rat [15] = experiment: concentration in brain after dosing; settings: 6 h; dosed: alpha-Thujone; 25 mg/kg; oral; Male; Harlan Sprague Dawley
Rat [16] = experiment: concentration in kidney after dosing; settings: 192 h; dosed: Perfluorohexane-1-sulphonic acid – potassium salt; 16 mg/kg; oral; Female; F344
Rat [17] = experiment: concentration in liver after dosing; settings: 6 h; dosed: Perfluorohexane-1-sulphonic acid – potassium salt; 16 mg/kg; oral; Female; Harlan Sprague Dawley
Rat [18] = experiment: concentration in liver after dosing; settings: 12 h; dosed: Perfluorohexane-1-sulphonic acid – potassium salt; 16 mg/kg; oral; Female; Harlan Sprague Dawley
Rat [19] = experiment: concentration in kidney after dosing; settings: 96 h; dosed: Perfluorohexane-1-sulphonic acid – potassium salt; 16 mg/kg; oral; Female; Harlan Sprague Dawley
Rat [20] = experiment: concentration in plasma after dosing; settings: dosed: Perfluorohexane-1-sulphonic acid – potassium salt, 4 mg/kg, oral, Male, F344
Rat [21] = experiment: concentration in liver after dosing; settings: 24 h; dosed: Perfluorohexane-1-sulphonic acid – potassium salt; 16 mg/kg; oral; Female; Harlan Sprague Dawley
Rat [22] = experiment: concentration in plasma after dosing; settings: 2 min; dosed: Pyridine; 10 mg/kg; iv; Male; F344
Rat [23] = experiment: concentration in plasma after dosing; settings: 10 min; dosed: Pyridine; 10 mg/kg; oral; Male; F344
Rat [24] = experiment: concentration in plasma after dosing; settings: dosed: Methyleugenol, 37 mg/kg, iv, Female, F344
Hamster [25] = experiment: concentration in plasma after dosing; settings: dosed: 2,4-Dichlorophenoxyacetic acid, 8.0 mg/kg, iv, Male, Syrian Golden
In short: (§1)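 Points were largely digitised from plot screenshots with WebPlotDigitizer or otherwise copied from tables, and they remain in the units each source reported. They come from published in vivo toxicokinetic studies and two structured collections. Sampling and analytical methods follow each source and were often not reported.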

Hamster [26] = experiment: concentration in plasma after dosing; settings: dosed: 2,4-Dichlorophenoxyacetic acid, 2.0 mg/kg, oral, Male, Syrian Golden
In short: as §1

human = settings: dosed: trichloroethylene, 100 ppm, inhalation, duration: 4 hr, person
In short: as §1

Rat [27] = experiment: concentration in plasma after dosing; settings: 0.25 h; dosed: Primidone; 30 mg/kg; oral; Male; F344
Rat [28] = experiment: concentration in plasma after dosing; settings: 0.5 h; dosed: Primidone; 80 mg/kg; oral; Female; F344
Rat [29] = experiment: concentration in plasma after dosing; settings: 6 h; dosed: Primidone; 130 mg/kg; oral; Female; F344

O=C(c1ccccc1)c1ccc(O)cc1O [2,4-Dihydroxybenzophenone]
Settings | concentration in plasma [ng/mL]
Mouse [2], 0.25 h | 303
Mouse [2], 2 h | 34.9
Mouse [2], 2.5 min | 68
Mouse [2], 3 h | 30.3
Mouse [2], 10 min | 115
Rat [1], 0.5 h | 195
Rat [1], 5 h | 85.4
Rat [4], 0.25 h | 61.2
Rat [4], 4 h | 48.4

Settings | concentration in plasma [ng/mL]
Mouse [3] | 57.7
Mouse [5] | 1610

CC(C)[C@]12CC(=O)[C@H](C)[C@H]1C2 [alpha-Thujone]
Settings | concentration in brain [ng/g] | concentration in plasma [ng/mL]
Rat [6] | – | 2.88
Rat [7] | – | 131
Rat [8] | 1800 | –
Rat [9] | 2340 | –
Rat [10] | 359 | –
Rat [11] | – | 28.6
Rat [12] | – | 323
Rat [13] | – | 872
Rat [14] | – | 152
Rat [15] | 28.2 | –

O=S(=O)([O-])C(F)(F)C(F)(F)C(F)(F)C(F)(F)C(F)(F)C(F)(F)F.[K+] [Perfluorohexane-1-sulphonic acid – potassium salt]
Settings | concentration in kidney [ng/g] | concentration in liver [ng/g]
Rat [16] | 15300 | –
Rat [17] | – | 33000
Rat [18] | – | 29700
Rat [19] | 5570 | –
Rat [21] | – | 25700

Rat [20]
Settings | concentration in plasma [ng/mL]
3 h | 29800
192 h | 18200
1200 h | 6240

c1ccncc1 [Pyridine]
Settings | concentration in plasma [ng/mL]
Rat [22] | 1310
Rat [23] | 5480

C=CCc1ccc(OC)c(OC)c1 [Methyleugenol]
Rat [24]
Settings | concentration in plasma [ng/mL]
0.5 h | 1330
0.75 h | 535

O=C(O)COc1ccc(Cl)cc1Cl [2,4-Dichlorophenoxyacetic acid]
concentration in plasma [ng/mL]
Settings | 0.25 h | 0.5 h | 1 h | 2.5 h | 2.5 min | 5 min | 10 min | 20 min
Hamster [25] | 36900 | 6320 | 939 | 351 | 113000 | – | – | 26600
Hamster [26] | – | – | – | 200 | – | 2770 | 10300 | –

OCC(Cl)(Cl)Cl [trichloroethanol]
human
Settings | amount in urine after dosing [mg]
1 h | 13
2 h | 11
4 h | 21.5
8 h | 36.3
12 h | 31.4
16 h | 26.7
24 h | 33.6
36 h | 39.7
48 h | 22.6
60 h | 17
72 h | 11.5
84 h | 6.52
96 h | 3.88
108 h | 6
120 h | 3.14
132 h | 2.17
144 h | 1.65
156 h | 0.88
168 h | 1.08
180 h | 1.17

CCC1(c2ccccc2)C(=O)NCNC1=O [Primidone]
Settings | concentration in plasma [ng/mL]
Rat [27] | 6800
Rat [28] | 40300
Rat [29] | 74300
